This note sets out measurements from ChEMBL document CHEMBL1145060, “Synthesis and evaluation of pharmacological properties of novel annelated 2,3-benzodiazepine derivatives” (2003).

The nature of assay [1]: Anticonvulsant activity against PTZ induced seizures was observed in mice after intraperitoneal injection. As to conditions: Mus musculus, ip. The assay is classed as functional. In outline:
(§1)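 Swiss mice dosed ip 45 min before seizure induction by maximal electroshock (MES) or pentylenetetrazole (PTZ). ED50 (μmol/kg) with 95% confidence limits by Litchfield and Wilcoxon method.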

Assay [2] is described as follows: Anticonvulsant activity against Audiogenic seizures in DBA/2 mice was observed in tonic phase after intraperitoneal injection. The assay is classed as functional. The settings on record: Mus musculus, ip. In outline:
(§2)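 Compound given intraperitoneally to DBA/2 mice 30 min before audiogenic seizure testing; clonic and tonic phases scored. ED50 (μmol/kg) with 95% confidence limits calculated by Litchfield and Wilcoxon.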

Assay [3] is described as follows: Anticonvulsant activity against Audiogenic seizures in DBA/2 mice was observed in clonic phase after intraperitoneal injection. The assay is classed as functional. As to conditions: Mus musculus, ip. The gist of the method:
as §2

Assay [4] can be described thus: Anticonvulsant activity against in MES was observed in mice after intraperitoneal injection. The assay is classed as functional. The settings on record: Mus musculus, ip. The gist of the method:
as §1

The nature of assay [5]: Anticonvulsant activity against AMPA-induced seizures in DBA/2 mice was observed in clonic phase after intraperitoneal injection. The assay is classed as functional, Mus musculus. The gist of the method: (§3)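 DBA/2 mice given compound intraperitoneally, then challenged with AMPA to induce seizures; clonic and tonic phases scored separately. ED50 (μmol/kg) with 95% confidence limits by Litchfield and Wilcoxon method.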

Assay [6] is described as follows: Anticonvulsant activity against Audiogenic seizures in DBA/2 mice was observed in tonic phase after pretreatment with Aniracetam. It is filed as functional. As to conditions: Mus musculus. In outline: (§4)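 Audiogenic seizure test in DBA/2 mice, clonic and tonic phases; aniracetam 50 nmol given icv 60 min before testing, together with ip compound. ED50 with 95% confidence limits by Litchfield and Wilcoxon method.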

A short description of assay [7]: Anticonvulsant activity against Audiogenic seizures in DBA/2 mice was observed in clonic phase after pretreatment with Aniracetam. The assay is classed as functional. The settings on record: Mus musculus. In outline:
as §4

Assay [8] can be described thus: Anticonvulsant activity against AMPA-induced seizures in DBA/2 mice was observed in tonic phase after intraperitoneal injection. The assay is classed as functional. The settings on record: Mus musculus, ip. The gist of the method: as §3
Setting [9] is: Mus musculus, ip, read-out: ED50.

Structures are written as SMILES.

For `COc1cc2c(cc1OC)C(c1ccccc1)=Nn1c(n[nH]c(=O)c1=O)C2`, the ED50 amounted to 57.6 µmol/kg in assay [1], 17.9 µmol/kg in assay [2], 33.6 µmol/kg in assay [3] and 36.6 µmol/kg in assay [4].

Regarding `COc1cc2c(cc1OC)C(c1cccc(N)c1)=Nn1c(n[nH]c(=O)c1=O)C2`, the ED50 is 57.7 µmol/kg in assay [2] and 74.5 µmol/kg in assay [3].

In the case of `CC(=O)N1N=C(c2ccc(N)cc2)c2cc3c(cc2C[C@H]1C)OCO3` [TALAMPANEL], the ED50 in assay [5] (setting [9]) is 44.2 µmol/kg; in assay [1] it was 56.3 µmol/kg; in assay [2], 9.7 µmol/kg; in assay [4], 28.8 µmol/kg.

Take `COc1cc2c(cc1OC)C(c1ccc(Cl)cc1)=Nn1c(n[nH]c(=O)c1=O)C2`: the ED50 in assay [2] was 33 µmol/kg; in assay [3] it was 37.4 µmol/kg.

For the compound `CC1=NN=C(c2ccc(N)cc2)c2cc3c(cc2C1)OCO3` [GYKI-52466], the ED50 was determined as 57.5 µmol/kg in assay [5] (setting [9]) and 100 µmol/kg in assay [6].

For `COc1cc2c(cc1OC)C(c1ccc(N)cc1)=Nn1c(n[nH]c(=O)c1=O)C2`, the figures for the ED50 in assay [2] and in assay [3] were 52.8 µmol/kg and 59.3 µmol/kg, respectively.

As to `COc1cc2c(cc1OC)C(c1ccc(F)cc1)=Nn1c(n[nH]c(=O)c1=O)C2`, the ED50 stood at 63.2 µmol/kg in assay [1], 28 µmol/kg in assay [2], 39.2 µmol/kg in assay [3] and 37.8 µmol/kg in assay [4].

As for `COc1cc2c(cc1OC)C(c1ccc(Br)cc1)=Nn1c(n[nH]c(=O)c1=O)C2`, the figures for the ED50 in assay [2] and in assay [3] were 54.6 µmol/kg and 76.6 µmol/kg, respectively.

In the case of `COc1cc2c(cc1OC)C(c1cccc([N+](=O)[O-])c1)=Nn1c(n[nH]c(=O)c1=O)C2`, the ED50 is 88.9 µmol/kg in assay [2] and more than 120 µmol/kg in assay [3].

Take `COc1cc2c(cc1OC)C(c1ccc(Br)cc1)=Nn1c(O)nnc1C2`: the ED50 was found to be 17.7 µM/kg in assay [5]; 17.7 µmol/kg in assay [5] (setting [9]); 7.87 µmol/kg in assay [6]; 13.8 µmol/kg in assay [1]; 1.34 µmol/kg in assay [2]; 3.65 µmol/kg in assay [3]. Moreover, the ED50 in assay [4] came out at 5.93 µmol/kg; in assay [7] it was 18.6 µmol/kg.

In the case of `COc1cc2c(cc1OC)C(c1ccc(Cl)cc1)=Nn1c(O)nnc1C2`, the ED50 in assay [5] stood at 46.8 µM/kg; in assay [5] (setting [9]) it was 46.8 µmol/kg; in assay [6] it was 71.8 µmol/kg; in assay [1], 33.1 µmol/kg; in assay [2], 14.1 µmol/kg; in assay [3] it was 28.8 µmol/kg. In addition, the ED50 in assay [7] was found to be 87.8 µmol/kg.

Consider `COc1cc2c(cc1OC)C(c1ccc([N+](=O)[O-])cc1)=Nn1c(n[nH]c(=O)c1=O)C2`, for which the results for the ED50 in assay [2] and in assay [3] were 25.7 µmol/kg and 60 µmol/kg, respectively.

With `COc1cc2c(cc1OC)C(c1ccc(N)cc1)=NNC(=O)C2`, the ED50 in assay [6] was found to be 56.2 µmol/kg; in assay [8], 25 µmol/kg; in assay [3], 15 µmol/kg.
